This is a sample that favours compounds with a hit; in the whole collection about 2.3% have one here.
Diaphorase inh: counter-screen for diaphorase-based assays: diaphorase inhibitors and chemical oxidizers; diaphorase resazurin-to-resorufin fluorescence, NADH, 16 min; bacterial (C. kluyveri) enzyme, not human; inhibition, % at 20 µM; 190,000 compounds, 0.69% hits; AID 1217;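 active = primary screen inhibition at 20 µM above a set limit, cut at about 50% in these data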;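 also: plate controls were DMSO with full reaction for no effect and wells lacking NADH for full effect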
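Test system: Clostridium kluyveri diaphorase enzyme / Quantity: diaphorase at 0.14 U/mL in enzyme working solution / Incubation: 16-min room-temperature incubation before reading / Benchmarks: NADH-free wells as positive control, DMSO-only neutral wells / Signal: resorufin fluorescence 544/590 nm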
FLuc act counter: affects firefly luciferase, flagging false hits in luciferase stimulation screens; P08659; 200,000 tested, under 10 active; AID 1027; activation factor at 10 µM; ATPlite luciferase biochemical, luminescence, 10 min; 0 = ATP-free wells, 1 = DMSO control;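 active = luciferase activation factor, scaled between plate controls, of at least 2 with compound at 10 µM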
Target sequence (P08659 whole entry, looked up): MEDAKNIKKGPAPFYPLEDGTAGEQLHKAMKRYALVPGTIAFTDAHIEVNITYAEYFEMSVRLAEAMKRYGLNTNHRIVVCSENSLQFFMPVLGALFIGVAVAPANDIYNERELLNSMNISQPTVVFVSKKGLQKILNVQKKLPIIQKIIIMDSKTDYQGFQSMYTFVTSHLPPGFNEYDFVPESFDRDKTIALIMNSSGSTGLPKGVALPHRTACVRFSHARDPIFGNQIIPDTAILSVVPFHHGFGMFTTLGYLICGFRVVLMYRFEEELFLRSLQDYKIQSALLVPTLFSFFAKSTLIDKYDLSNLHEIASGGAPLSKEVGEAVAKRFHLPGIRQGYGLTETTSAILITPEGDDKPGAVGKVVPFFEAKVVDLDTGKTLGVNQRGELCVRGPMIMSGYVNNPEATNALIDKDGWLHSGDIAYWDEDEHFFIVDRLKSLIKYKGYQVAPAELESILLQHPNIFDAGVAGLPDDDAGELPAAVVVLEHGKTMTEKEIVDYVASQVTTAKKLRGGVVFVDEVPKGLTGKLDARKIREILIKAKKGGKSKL
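Material: Luciferase/luciferin reagent mix; Doses: test compounds dosed from 2 mM stocks in 100% DMSO; Schedule: 10 min incubation after luciferase reagent addition, room temperature; Measured by: luminescence from luciferase reaction; Read-out: luminescence gain marking luciferase activators.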
Diaphorase act: diaphorase activation or chemical reduction counter-screen | activation factor at 20 µM | AID 1229 | 190,000 compounds, 0.005% hits | Diaphorase/resazurin coupled assay, resorufin fluorescence, 16 min; hits give high values; 1 = vehicle wells, 0 = NADH-free wells;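 active = diaphorase activity raised at least twofold by the compound at 20 µM; inactive = activation factor below 2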
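Material: purified diaphorase enzyme from Clostridium kluyveri / Medium: HEPES pH 7.4 buffer with MgCl2 and Tween 20 / Schedule: enzyme reaction of 16 min at room temperature / Measured by: resorufin fluorescence, excitation 544 nm, emission 590 nm / Evaluation: rise in resorufin formation, marking diaphorase activation or chemical reduction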
FLuc inhib CS: inhibits firefly luciferase, flagging false hits in luciferase inhibition screens. P08659. ATPLite firefly luciferase biochemical luminescence, 10 min. inhibition, % at 10 µM. 200,000 compounds, 1.5% hits. AID 1006;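 active = inhibition above about 50% when tested at 10 µM, limit read from the data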
G6PDH counter: L. mesenteroides G6PDH inhibition counter-screen; Purified L. mesenteroides G6PDH, diaphorase/resazurin coupled fluorescence, 45 min; inhibition, % at 5 µM; 200,000 compounds, 0.12% hits; AID 1020; in the data active = inhibition above about 50%
* marks the source's active call; other numbers are inactive results; . = no result given.

SMILES | Diaphorase inh | FLuc act counter | Diaphorase act | FLuc inhib CS | G6PDH counter
CSCCC(NS(=O)(=O)c1ccc(Br)cc1)C(=O)OCC(=O)NC1CC1 (configuration not stated) | 12 | 1 | 0.9 | -3 | -1
O=C(Nc1nc(=O)c2ccccc2s1)c1ccc(F)cc1 | 16 | 0.5 | 0.8 | 54* | 9
COc1ccc(-c2nc3ccccc3c(=O)o2)cc1OC | -1 | 0.9 | 1 | 10 | -3
Clc1ccccc1Nc1nc(-c2cccnc2)cs1 | . | 0.2 | . | 84* | 22
Cc1ccc2cc(CCNC(=O)C3CCCC3)c(=O)[nH]c2c1 | 12 | 1.1 | 0.9 | -8 | -7
Cc1ccccc1OCC(=O)Nc1cccc(N(C)S(C)(=O)=O)c1 | 13 | 0.9 | 0.9 | 11 | -6
Cc1cccc(OCC(=O)N/N=C/c2ccc(N(C)C)cc2)c1 | 55* | 1 | 0.4 | 2 | 10
CCOc1ccc2c(c1)c(N=O)c(O)n2C | 10 | 1 | 0.9 | -5 | 11
CC1=C(C(=O)Nc2ccc(C)cn2)C(c2cnn(C)c2)C2=C(CCCC2=O)N1 (configuration not stated) | 13 | 1 | 0.9 | -4 | 1
CC(=O)c1cn(Cc2ccccc2)c(=O)n(Cc2ccc(F)cc2)c1=O | 16 | 0.2 | 0.8 | 79* | 8
NC(=S)NNc1cccc2cccnc12 | 72* | 1 | 0.3 | -2 | 39
Clc1ccccc1OCc1nc(-c2ccccn2)no1 | 16 | 0.5 | 0.8 | 51* | 1
CCN(CCNCC(O)COCc1ccc(Cl)cc1)c1cccc(C)c1 (configuration not stated) | 12 | 1 | 0.9 | -5 | -8
CCC12CN(C(=O)c3ccc(C)cc3)CC(CC)(CN(C(=O)c3ccc(C)cc3)C1)C2=O | 16 | 1.1 | 0.8 | -8 | -1
COc1ccc(NC(=O)c2cc3ccccn3n2)cc1 | 20 | 0.2 | 0.8 | 80* | -1
CC(c1ccc(F)cc1)n1cc(C(=O)NCCN(C)C)nn1 (configuration not stated) | 7 | 1.1 | 0.9 | -9 | 8
Cc1cc[n+](C2=C([O-])c3ccccc3C(=O)/C2=N\S(=O)(=O)c2cccs2)cc1C | 14 | 1.1 | 0.9 | -7 | 54*
CN(C1=C(N2CCCCC2)C(=O)c2ccccc2C1=O)c1ccccc1 | 28 | 1 | 0.7 | 1 | 35
CC(/C=C/c1ccc(N(C)C)cc1)=N\N=C(/N)SC1CC(=O)N(c2ccc(C(=O)O)cc2)C1=O (configuration not stated) | -2 | 0.3 | 1 | 69* | -4
Cc1ccc(C(=O)/C=C/c2ccc3c(c2)OCO3)o1 | 15 | 0.2 | 0.9 | 80* | -30
O=C(Cc1cc(=O)[nH]c(=O)[nH]1)NCCN1CCOCC1 | 1 | 1.1 | 1 | -7 | -7
COc1ccc(-n2c(=S)[nH]c3c(oc4ccccc43)c2=O)cc1 | 68* | 1 | 0.3 | 0 | 4
c1cncc(-c2nc3ccccc3o2)c1 | -4 | 1 | 1 | 3 | 11
CC1Cc2ccccc2N1C(=O)Cn1c(=O)oc2cc(S(=O)(=O)N3CCCCC3)ccc21 (configuration not stated) | 31 | 1 | 0.7 | -4 | 9
CN1/C(=C\C(=O)C[n+]2ccc3ccccc3c2)C(C)(C)c2ccccc21 | 3 | 1.1 | 1 | -8 | 1
SMILES | Diaphorase inh | FLuc act counter | Diaphorase act | FLuc inhib CS | G6PDH counter
CC(C)(C)c1ccc(C(=O)Nc2cccc3c(=O)[nH][nH]c(=O)c23)cc1 | 12 | 0.3 | 0.9 | 70* | 0
COc1cc(OC)c(OC)cc1CN1CCN(S(=O)(=O)c2ccc(NC(C)=O)cc2)CC1 | 52* | 1.1 | 0.5 | -9 | 32
CCCSc1cc(NCCOC(C)=O)c([N+](=O)[O-])c2nonc12 | 36 | 1 | 0.6 | -2 | -4
CCC(=O)Nc1cccc(-c2cc3ccccc3oc2=O)c1 | -1 | 1 | 1 | 0 | 6
O=C1C=C(NCc2ccccc2)c2ccccc2C1=O | -15 | 1 | 1.1 | -3 | 53*
CNC(=O)/C(C#N)=C/c1ccc(-c2ccc(OC)cc2[N+](=O)[O-])o1 | 26 | 0.9 | 0.7 | 6 | 0
COc1ccc(NC(=O)c2ccccn2)cc1OC | 14 | 0.8 | 0.9 | 21 | 5
Cc1cc2nc(-c3ccc(SCC(=O)N4CCc5ccccc54)nc3)[nH]c2cc1C | -5 | 0.2 | 1 | 82* | -2
CN1C(=O)C(CC(=O)NCC2CCCCC2)SC1=Nc1ccccc1 (configuration not stated) | -14 | 1 | 1.1 | -1 | 10
Cc1ccc(C(=O)CSc2nnc(N)s2)c(C)c1 | 12 | 0.8 | 0.9 | 25 | -3
Cc1ccc(C(=O)NNC(=O)C2CCN(c3nccc(C)n3)CC2)cc1 | 10 | 1 | 0.9 | -5 | 3
CCCc1ccc(-c2ccc(F)c(N)c2)nc1 | 3 | 0.1 | 1 | 90* | 5
Cc1ccc(-c2nc3ccccc3[nH]2)s1 | 7 | 0.4 | 0.9 | 61* | -10
COc1cc2[nH]c(-c3ccc(C)cc3)cc(=O)c2cc1OC | 8 | 0.7 | 0.9 | 27 | 13
O=c1cc(-c2ccc3c(c2)OCCO3)oc2ccc(Cl)cc12 | 12 | 0.5 | 0.9 | 50* | -8
CCOC(=O)c1cc2c(C)n(-c3ccc(C)cc3)c(C)c2ccc1=O | 18 | 0.2 | 0.8 | 84* | 4
Cc1cc(C2=NNC(=NC3CCCCC3)SC2)c(C)n1-c1c(C)n(C)n(-c2ccccc2)c1=O | 9 | 1 | 0.9 | 0 | 9
CCN(CC)c1ccc2cc(-c3nc4ccccc4[nH]3)c(=O)oc2c1 | 20 | 0 | 0.8 | 96* | -66
COCC(=O)Nc1nnc(-c2ccc(C(C)(C)C)cc2)s1 | 0 | 0.4 | 1 | 60* | 11
Nc1cccc2cnccc12 | 54* | 1 | 0.5 | 0 | 30
C/C(=N\NC(=O)c1cc(-c2cccc([N+](=O)[O-])c2)n[nH]1)c1ccccc1O | 9 | 1 | 0.9 | -3 | -8
CCCCNC(=S)Nc1ccccc1F | 40 | 1.1 | 0.6 | -6 | 10
COc1ccc(CN2C(=O)/C(=C/c3ccc(-c4ccc(Cl)c(C(=O)O)c4)o3)SC2=S)cc1 | 36 | 1.1 | 0.6 | -6 | 1
Cc1ncoc1C(=O)N1CCCC(C(=O)c2ccc(-c3ccccc3)cc2)C1 (configuration not stated) | 6 | 1 | 0.9 | -2 | 4

Assay outcomes from PubChem.
